# Test results: PubChem BioAssay
# Calls of active or inactive are those of the source.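 The calls were made as follows, unless noted: active = viability at or under a set limit in both replicates, limit being median viability minus 3 SD (cut at about 48% in these data, passing the limit was not always enough); inconclusive = at or under the limit in just one replicate; inactive = at or above the limit in both replicates.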
# What was measured:
# [1] = Her2 expression decrease, cell viability multiplex – SKBR3 breast tumor cells, AlphaScreen, ATP viability, primary screen (AID 461;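 active = Her2 level under about 52% in both replicate screens, with viability over 70% of control, limit read from the data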;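 as to Her2 level: lower value means less Her2 protein in the cells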;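 as to viability: percent of carrier control wells set as 100% viability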); conditions: SKBR3 Her2 protein level, 18-24 h, measured here: SKBR3 viability, ATP luminescence, at 10 µM
# [2] = target: Receptor tyrosine-protein kinase erbB-2 (Homo sapiens) (UniProt P04626); assay: as above; conditions: 18-24 h, at 10 µM, stronger effect = lower value
# [3] = reduced viability of SK-BR-3 breast cancer cells – cell-based, 24 h, human, pilot screen (AID 572;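 active = viability at or below 10% of carrier control in both of two separate runs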;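 also: compound exposure lasted between 18 and 24 h rather than exactly 24 h; 100% = carrier-treated control wells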); conditions: SK-BR-3 viability, CellTiter-Glo luminescence, at 10 µM, stronger effect = lower value
# [4] = HUVEC growth inhibition – cell-based, human, primary screen (AID 575;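 active = viability at or below 30% in both replicate assays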;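 also: 100% = median of untreated cell wells with 0.1% DMSO on each plate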); conditions: HUVEC proliferation, CellTiter-Glo luminescence, 72 h; at 10 µM; stronger effect = lower value
# In short: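 system = HUVEC primary cells | amount = 1250 cells/well | buffer or medium = supplemented EBM, 2% fetal bovine serum | dosing = single-point 10 µM, DMSO 0.1% final | times = 72 h compound incubation | detection = CTG luminescence | read-out = % viability relative to median vehicle-well signal on each plate | control set = vehicle and MePR control wells | format = collagen-coated 384-well format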
# [5] = H69AR cell proliferation blockers – human, duplicate replicates, primary screen (AID 580); conditions: H69AR lung tumor cells viability, ATP luminescence, 72 h; at 10 µM; stronger effect = lower value;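 also: 100% = mean luminescence of untreated wells and 0% = no signal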
# [6] = MRP1 drug-resistance reversers in H69AR cells – cell-based, doxorubicin co-treatment, pilot screen (AID 601;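 active = viability loss from added drug above about 55%, and viability with drug at most 40%, in both replicates, limit read from the data, passing the limit was not always enough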); conditions: CellTiter-Glo, 72 h, at 10 µM; for differential viability (reversal): stronger effect = higher value
# [7] = yeast transport mutant growth inhibition pilot in 384-well plates, post-Golgi transport modulator project (AID 636; in the data active = inhibition above about 31%); conditions: absorbance 615 nm, about 18 h, stronger effect = higher value
# [8] = growth suppression of yeast trafficking mutant, preliminary HTS, modulators of trafficking downstream of Golgi apparatus project, 1536-format plate, OD 615 nm (AID 637; in the data active = inhibition above about 30%); conditions: yeast transport mutant growth, absorbance 615 nm, 18 h; stronger effect = higher value
# [9] = H69AR cells + 2 uM doxorubicin, measured here: viability with 2 uM doxorubicin, stronger effect = lower value
# [10] = H69AR cells, compound alone cytotoxicity
# Chain of Receptor tyrosine-protein kinase erbB-2 (Homo sapiens) (P04626 whole entry, looked up): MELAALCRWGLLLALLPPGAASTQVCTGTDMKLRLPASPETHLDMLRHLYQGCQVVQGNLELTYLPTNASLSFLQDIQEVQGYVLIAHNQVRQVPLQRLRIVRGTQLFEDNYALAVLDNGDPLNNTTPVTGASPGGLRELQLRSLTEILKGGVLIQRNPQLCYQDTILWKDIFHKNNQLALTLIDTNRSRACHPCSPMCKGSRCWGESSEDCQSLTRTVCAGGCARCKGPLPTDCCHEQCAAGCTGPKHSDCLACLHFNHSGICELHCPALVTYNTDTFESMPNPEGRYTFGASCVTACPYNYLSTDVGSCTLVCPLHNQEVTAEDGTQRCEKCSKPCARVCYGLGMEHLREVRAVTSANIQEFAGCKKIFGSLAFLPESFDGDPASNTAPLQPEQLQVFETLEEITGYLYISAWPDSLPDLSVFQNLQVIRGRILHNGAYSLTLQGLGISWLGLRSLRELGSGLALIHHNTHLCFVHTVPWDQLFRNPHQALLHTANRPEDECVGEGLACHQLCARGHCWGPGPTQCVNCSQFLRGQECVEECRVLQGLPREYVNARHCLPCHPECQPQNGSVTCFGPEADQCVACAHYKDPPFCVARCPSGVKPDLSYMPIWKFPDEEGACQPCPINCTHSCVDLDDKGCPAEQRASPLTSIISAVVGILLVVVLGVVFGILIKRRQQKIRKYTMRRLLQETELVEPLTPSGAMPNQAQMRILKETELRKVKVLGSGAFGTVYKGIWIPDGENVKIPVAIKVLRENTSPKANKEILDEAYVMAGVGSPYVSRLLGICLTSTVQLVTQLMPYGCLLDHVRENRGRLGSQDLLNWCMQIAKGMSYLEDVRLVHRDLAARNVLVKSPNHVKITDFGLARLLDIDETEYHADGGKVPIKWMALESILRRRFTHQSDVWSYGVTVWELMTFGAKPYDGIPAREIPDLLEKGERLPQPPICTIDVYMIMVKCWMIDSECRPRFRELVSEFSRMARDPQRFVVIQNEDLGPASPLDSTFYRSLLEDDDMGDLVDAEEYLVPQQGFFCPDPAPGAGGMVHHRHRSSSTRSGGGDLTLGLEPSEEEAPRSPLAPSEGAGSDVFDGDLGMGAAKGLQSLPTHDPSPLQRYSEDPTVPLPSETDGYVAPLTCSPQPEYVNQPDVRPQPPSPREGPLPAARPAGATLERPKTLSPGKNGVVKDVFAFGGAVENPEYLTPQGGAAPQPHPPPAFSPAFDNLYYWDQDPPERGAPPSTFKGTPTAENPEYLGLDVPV
SMILES,viability [1] [%],Her2 level [2],viability [3],viability [4],viability [5],differential viability (reversal) ([6]; H69AR cells + 2 uM doxorubicin),"viability [6, 9] [%]","viability [6, 10] [%]",inhibition [7],inhibition [8]
CCOC(=O)Cn1c(=N)n(CCOc2cccc(C)c2)c2ccccc21,121,106% (inactive),121% (inactive),99.6% (inactive),85.9% (inactive),1% (inactive),84.9,85.9,-6.67% (inactive),-0.79% (inactive)
O=C(CN1CCCN(S(=O)(=O)c2ccc(Br)cc2)CC1)Nc1ccc2cn[nH]c2c1,106,109% (inactive),106% (inactive),73.1% (inactive),7.15% (active),-13.3% (inactive),20.5,7.15,-2.37% (inactive),2.79% (inactive)
COc1cc(CC(=O)NCc2ccc3c(c2)OCO3)cc(OC)c1OC,99,78.5% (inactive),99% (inactive),85.9% (inactive),95.8% (inactive),9.63% (inactive),86.2,95.8,-1.84% (inactive),3.45% (inactive)
Cc1ccccc1NC(=O)C1Cc2ccccc2C(=O)O1 (stereo not given),134,112% (inactive),134% (inactive),116% (inactive),98.7% (inactive),7.54% (inactive),91.2,98.7,-4.93% (inactive),3.23% (inactive)
N#Cc1cn(CC(=O)N2CCCC2)c2ccccc12,118,85% (inactive),118% (inactive),100% (inactive),93.6% (inactive),8.44% (inactive),85.2,93.6,-3.29% (inactive),1.15% (inactive)
CCc1nccn1S(=O)(=O)c1ccc(C)c(C)c1,119,92.5% (inactive),119% (inactive),96.7% (inactive),99.6% (inactive),12.7% (inactive),86.9,99.6,-4.86% (inactive),16.2% (inactive)
Cc1cc(NC(=O)Cn2cnc3c2c(=O)n(C)c(=O)n3C)n(-c2ccccc2)n1,116,93% (inactive),116% (inactive),117% (inactive),108% (inactive),8.22% (inactive),99.3,108,-7.97% (inactive),0.83% (inactive)
O=C(Cn1cccc1)N1CCN(C(c2ccccc2)c2ccccc2)CC1,102,87% (inactive),102% (inactive),108% (inactive),91.4% (inactive),-4.55% (inactive),95.9,91.4,-6.76% (inactive),4.33% (inactive)
Cc1c(NC(=O)CSc2nnc3sc4ccccc4n23)c(=O)n(-c2ccccc2)n1C,94,92.5% (inactive),94% (inactive),106% (inactive),90.4% (inactive),0.76% (inactive),89.6,90.4,0.65% (inactive),-2.79% (inactive)
CCCNC(=O)c1ccccc1C(=O)NCCC,93.5,88.5% (inactive),93.5% (inactive),103% (inactive),90.5% (inactive),-4.96% (inactive),95.5,90.5,4.16% (inactive),18.9% (inactive)
CCOC(=O)CNC(=O)Nc1ccccc1C(=O)OC,116,86.5% (inactive),116% (inactive),96.7% (inactive),94.1% (inactive),8.77% (inactive),85.3,94.1,-2.5% (inactive),1.29% (inactive)
O=C(O)c1[nH]c2ccc(Cl)cc2c1CC(=O)N1CCN(C(=O)c2ccco2)CC1,83.5,112% (inactive),83.5% (inactive),108% (inactive),95.8% (inactive),5.25% (inactive),90.5,95.8,-4.34% (inactive),-9.83% (inactive)
COc1nc(OC)nc(N2CCC(C(=O)NC3CCCCCC3)CC2)n1,95.5,102% (inactive),95.5% (inactive),104% (inactive),105% (inactive),4.45% (inactive),100,105,3.6% (inactive),-2.3% (inactive)
Cc1ccc(-c2nn(C)c(=O)c3ccccc23)cc1S(=O)(=O)N1CCOCC1,77,83% (inactive),77% (inactive),83.8% (inactive),92.8% (inactive),16% (inactive),76.8,92.8,-5.07% (inactive),-3.06% (inactive)
CCOC(=O)C1=C(C)Nc2ncnn2C1c1ccccc1F (stereo not given),94,110% (inactive),94% (inactive),116% (inactive),95.6% (inactive),-5% (inactive),101,95.6,-0.92% (inactive),-1.29% (inactive)
CC(c1ccccc1)N1C(=O)c2ccc(C(=O)NCc3ccco3)cc2C1=O (stereo not given),104,84% (inactive),104% (inactive),93.6% (inactive),95.7% (inactive),5.55% (inactive),90.1,95.7,-3.16% (inactive),-4.92% (inactive)
Cc1cc(C(F)F)n2nc(C(=O)Nc3ccc(S(=O)(=O)N4CCCCCC4)cc3)nc2n1,74,73.5% (inactive),74% (inactive),83.4% (inactive),83.3% (inactive),-1.62% (inactive),84.9,83.3,-3.87% (inactive),22.9% (inactive)
COc1ccc(OC)c(C2C(C(=O)Nc3cccnc3)=C(C)NC3=C2C(=O)CCC3)c1 (stereo not given),101,81% (inactive),101% (inactive),88.3% (inactive),98.4% (inactive),15.1% (inactive),83.3,98.4,-6.22% (inactive),1.8% (inactive)
Cc1cc(C)c(C)c(OCC(=O)NCC2CCCO2)c1 (stereo not given),85,85.5% (inactive),85% (inactive),102% (inactive),100% (inactive),8.32% (inactive),91.9,100,-3.38% (inactive),0.16% (inactive)
CN(C)c1nc(N)nc(-c2nc3ccccc3s2)n1,73,89% (inactive),73% (inactive),85.1% (inactive),91.7% (inactive),6.39% (inactive),85.3,91.7,-6.62% (inactive),-1.64% (inactive)
CCC(Sc1ccc(C(=O)O)cc1)C(=O)O (stereo not given),86.5,96% (inactive),86.5% (inactive),95.2% (inactive),93.9% (inactive),3.74% (inactive),90.2,93.9,-1.97% (inactive),-10% (inactive)
N[C@@H](Cc1ccccc1)c1nnc2sc(SCc3ccccc3)nn12,90,84.5% (inactive),90% (inactive),85.2% (inactive),87.9% (inactive),11.5% (inactive),76.4,87.9,-3.07% (inactive),0.48% (inactive)
Cn1c(SCC(N)=O)nnc1C1CCN(C(=O)NCc2ccccc2)CC1,88,103% (inactive),88% (inactive),93.6% (inactive),88.3% (inactive),0.425% (inactive),87.8,88.3,-3.55% (inactive),-9.5% (inactive)
COc1cc(NS(=O)(=O)N2CCCC2)cc(OC)c1OC,83.5,95.5% (inactive),83.5% (inactive),94.8% (inactive),92.2% (inactive),8.42% (inactive),83.8,92.2,-7.57% (inactive),-2.95% (inactive)
Cc1ccccc1NC(=O)C1CCN(c2cnccn2)CC1,98.5,103% (inactive),98.5% (inactive),89.2% (inactive),101% (inactive),8.59% (inactive),92.2,101,-7.07% (inactive),-5.48% (inactive)
COC(=O)Cn1c2c(c3cc(C)ccc31)CCCC2,83,99% (inactive),83% (inactive),103% (inactive),102% (inactive),8.28% (inactive),94.1,102,-4.74% (inactive),4.75% (inactive)
CC1CCN(S(=O)(=O)c2ccc3[nH]c(=O)cc(C(=O)O)c3c2)CC1,98,114% (inactive),98% (inactive),106% (inactive),105% (inactive),17.1% (inactive),88.3,105,-4.16% (inactive),-4.1% (inactive)
COc1ccc(Cl)cc1Nc1nc(C)cc(=O)[nH]1,95,86% (inactive),95% (inactive),80.6% (inactive),95.8% (inactive),2.12% (inactive),93.7,95.8,-3.68% (inactive),-0.97% (inactive)
Cc1ccc(NCc2nnc(SCC(=O)N3CCCCC3)n2CC2CCCO2)c(C)c1 (stereo not given),94.5,99% (inactive),94.5% (inactive),106% (inactive),88.7% (inactive),1.68% (inactive),87,88.7,-6.8% (inactive),1.13% (inactive)
